Results published in ChEMBL document CHEMBL3046353, “Synthesis and fungicidal activity of some 5-membered heterocyclic derivatives containing benzimidazoles” (1993).
The source made the active and inactive calls. No cut-off for these calls is given here.

Columns and labels:
Sagittaria latifolia [1] = assay: Herbicidal activity against Sagittaria latifolia (broadleaf arrowhead) under paddy conditions; type: functional, organism-based
Sagittaria latifolia [2] = assay: Pre-emergence herbicidal activity against Sagittaria latifolia (broadleaf arrowhead); type: functional, organism-based
Sagittaria latifolia [3] = assay: Post-emergence herbicidal activity against Sagittaria latifolia (broadleaf arrowhead); type: functional, organism-based
Schoenoplectus acutus [4] = assay: Herbicidal activity against Schoenoplectus acutus (hardstem bulrush) under paddy conditions; type: functional, organism-based
Schoenoplectus acutus [5] = assay: Post-emergence herbicidal activity against Schoenoplectus acutus (hardstem bulrush); type: functional, organism-based
Schoenoplectus acutus [6] = assay: Pre-emergence herbicidal activity against Schoenoplectus acutus (hardstem bulrush); type: functional, organism-based
Echinochloa crus-galli [7] = assay: Herbicidal activity against Echinochloa crus-galli (barnyard grass) under paddy conditions; type: functional, organism-based
Echinochloa crus-galli [8] = assay: Post-emergence herbicidal activity against Echinochloa crus-galli (barnyard grass); type: functional, organism-based
Oryza sativa [9] = assay: Herbicidal activity against Oryza sativa (rice) under paddy conditions; type: functional, organism-based
Echinochloa crus-galli [10] = assay: Pre-emergence herbicidal activity against Echinochloa crus-galli (barnyard grass); type: functional, organism-based
Oryza sativa [11] = assay: Pre-emergence herbicidal activity against Oryza sativa (rice); type: functional, organism-based
Abutilon theophrasti [12] = assay: Post-emergence herbicidal activity against Abutilon theophrasti (velvetleaf); type: functional, organism-based
Oryza sativa [13] = assay: Post-emergence herbicidal activity against Oryza sativa (rice); type: functional, organism-based
Abutilon theophrasti [14] = assay: Pre-emergence herbicidal activity against Abutilon theophrasti (velvetleaf); type: functional, organism-based
Convolvulaceae [15] = assay: Herbicidal activity against Convolvulaceae (morning glory family) under paddy conditions; type: functional, organism-based
Convolvulaceae [16] = assay: Post-emergence herbicidal activity against Convolvulaceae (morning glory family); type: functional, organism-based
Avena sativa [17] = assay: Herbicidal activity against Avena sativa under paddy conditions; type: functional, organism-based
Convolvulaceae [18] = assay: Pre-emergence herbicidal activity against Convolvulaceae (morning glory family); type: functional, organism-based
Avena sativa [19] = assay: Pre-emergence herbicidal activity against Avena sativa; type: functional, organism-based
Avena sativa [20] = assay: Post-emergence herbicidal activity against Avena sativa; type: functional, organism-based
Spodoptera litura = assay: Insecticidal activity against Spodoptera litura; type: functional, organism-based
Tetranychus cinnabarinus = assay: Insecticidal activity against Tetranychus cinnabarinus (carmine spider mite); type: functional, organism-based
Culex pipiens pallens = assay: Insecticidal activity against Culex pipiens pallens (mosquito) at 3 to 5 ppm; type: functional, organism-based
Musca domestica = assay: Insecticidal activity against Musca domestica (house fly); type: functional, organism-based
Rhizoctonia solani = assay: Fungicidal activity against Rhizoctonia solani at 500 ppm after 7 days by poisoned food technique; type: functional; details: 168 h, read-out: GI
Outline: (§1)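 Cultures kept on potato dextrose agar. Each compound, dissolved in acetone, was added to potato dextrose agar at a final 500 ppm (w/v) (poisoned food technique). A disc cut from the periphery of a seven-day-old culture was inoculated onto each set. Control sets held potato dextrose agar only. The read-out is percentage inhibition of fungal growth relative to control.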

Helminthosporium = assay: Fungicidal activity against Helminthosporium oryzae at 500 ppm after 7 days by poisoned food technique; type: functional; details: 168 h, read-out: GI; outline: as §1

SMILES	Activity (Sagittaria latifolia [1])	Activity (Sagittaria latifolia [2])	Activity (Sagittaria latifolia [3])	Activity (Schoenoplectus acutus [4])	Activity (Schoenoplectus acutus [5])	Activity (Schoenoplectus acutus [6])	Activity (Echinochloa crus-galli [7])	Activity (Echinochloa crus-galli [8])	Activity (Oryza sativa [9])	Activity (Echinochloa crus-galli [10])	Activity (Oryza sativa [11])	Activity (Abutilon theophrasti [12])	Activity (Oryza sativa [13])	Activity (Abutilon theophrasti [14])	Activity (Convolvulaceae [15])	Activity (Convolvulaceae [16])	Activity (Avena sativa [17])	Activity (Convolvulaceae [18])	Activity (Avena sativa [19])	Activity (Avena sativa [20])	other results
Clc1ccc(-c2nnc(SCc3nc4ccccc4[nH]3)s2)cc1	inactive	inactive	inactive	inactive	inactive	inactive	inactive	inactive	inactive	inactive	inactive	inactive	inactive	inactive	inactive	inactive	inactive	inactive	inactive	inactive	Activity (Spodoptera litura): inactive; Activity (Tetranychus cinnabarinus): inactive; Activity (Culex pipiens pallens): Active; Activity (Musca domestica): inactive; inhibition of growth at 500 ppm (Rhizoctonia solani): 39%; inhibition of growth at 500 ppm (Helminthosporium): 52.5%
Nn1c(SCc2nc3ccccc3[nH]2)nnc1-c1ccccc1	inactive	inactive	inactive	inactive	inactive	inactive	inactive	inactive	inactive	inactive	inactive	inactive	inactive	inactive	inactive	inactive	inactive	inactive	inactive	inactive	Activity (Spodoptera litura): inactive; Activity (Tetranychus cinnabarinus): inactive; Activity (Culex pipiens pallens): Active; Activity (Musca domestica): inactive; inhibition of growth at 500 ppm (Rhizoctonia solani): 74.5%; inhibition of growth at 500 ppm (Helminthosporium): 92.5%
Nn1c(SCc2nc3ccccc3[nH]2)nnc1-c1ccccc1Cl	inactive	inactive	inactive	inactive	inactive	inactive	inactive	inactive	inactive	inactive	inactive	inactive	inactive	inactive	inactive	inactive	inactive	inactive	inactive	inactive	Activity (Spodoptera litura): inactive; Activity (Tetranychus cinnabarinus): inactive; Activity (Culex pipiens pallens): Active; Activity (Musca domestica): inactive; inhibition of growth at 500 ppm (Rhizoctonia solani): 39.8%; inhibition of growth at 500 ppm (Helminthosporium): 52.3%
Nn1c(SCc2nc3ccccc3[nH]2)nnc1-c1cccc(Cl)c1	inactive	inactive	inactive	inactive	inactive	inactive	inactive	inactive	inactive	inactive	inactive	inactive	inactive	inactive	inactive	inactive	inactive	inactive	inactive	inactive	Activity (Spodoptera litura): inactive; Activity (Tetranychus cinnabarinus): inactive; Activity (Culex pipiens pallens): Active; Activity (Musca domestica): inactive; inhibition of growth at 500 ppm (Rhizoctonia solani): 61.2%; inhibition of growth at 500 ppm (Helminthosporium): 89.3%
Cc1ccc2[nH]c(CSc3nnc(-c4cccc(Cl)c4)s3)nc2c1	inactive	inactive	inactive	inactive	inactive	inactive	inactive	inactive	inactive	inactive	inactive	inactive	inactive	inactive	inactive	inactive	inactive	inactive	inactive	inactive	Activity (Spodoptera litura): inactive; Activity (Tetranychus cinnabarinus): inactive; Activity (Culex pipiens pallens): Active; Activity (Musca domestica): inactive; inhibition of growth at 500 ppm (Rhizoctonia solani): 60.4%; inhibition of growth at 500 ppm (Helminthosporium): 81.2%
Cc1ccc2[nH]c(CSc3nnc(-c4ccccc4)s3)nc2c1	inactive	inactive	inactive	inactive	inactive	inactive	inactive	inactive	inactive	inactive	inactive	inactive	inactive	inactive	inactive	inactive	inactive	inactive	inactive	inactive	Activity (Spodoptera litura): inactive; Activity (Tetranychus cinnabarinus): inactive; Activity (Culex pipiens pallens): Active; Activity (Musca domestica): inactive; inhibition of growth at 500 ppm (Rhizoctonia solani): 64.5%; inhibition of growth at 500 ppm (Helminthosporium): 71.3%
Cc1ccc2[nH]c(CSc3nc4ccccc4[nH]3)nc2c1	inactive	inactive	inactive	inactive	inactive	inactive	inactive	inactive	inactive	inactive	inactive	inactive	inactive	inactive	inactive	inactive	inactive	inactive	inactive	inactive	Activity (Spodoptera litura): inactive; Activity (Tetranychus cinnabarinus): inactive; Activity (Culex pipiens pallens): Active; Activity (Musca domestica): inactive; inhibition of growth at 500 ppm (Rhizoctonia solani): 61.3%; inhibition of growth at 500 ppm (Helminthosporium): 81.3%
Clc1cccc(-c2nnc(SCc3nc4ccccc4[nH]3)o2)c1	inactive	inactive	inactive	inactive	inactive	inactive	inactive	inactive	inactive	inactive	inactive	inactive	inactive	inactive	inactive	inactive	inactive	inactive	inactive	inactive	Activity (Spodoptera litura): inactive; Activity (Tetranychus cinnabarinus): inactive; Activity (Culex pipiens pallens): Active; Activity (Musca domestica): inactive; inhibition of growth at 500 ppm (Rhizoctonia solani): 69.4%; inhibition of growth at 500 ppm (Helminthosporium): 89.7%
Clc1ccc(-c2nnc(SCc3nc4ccccc4[nH]3)o2)cc1	inactive	inactive	inactive	inactive	inactive	inactive	inactive	inactive	inactive	inactive	inactive	inactive	inactive	inactive	inactive	inactive	inactive	inactive	inactive	inactive	Activity (Spodoptera litura): inactive; Activity (Tetranychus cinnabarinus): inactive; Activity (Culex pipiens pallens): Active; Activity (Musca domestica): inactive; inhibition of growth at 500 ppm (Rhizoctonia solani): 21.2%; inhibition of growth at 500 ppm (Helminthosporium): 39.7%
